Analgesic activity and inhibition in vivo data for two molecules are collected here from ChEMBL document CHEMBL1123340, “Synthesis and analgesic evaluation of 4-(2-heptyloxy)-7-[(Z)-(3-hydroxycyclohexyl)]indole: a caveat on indole-phenol bioisosterism” (1986).

Each structure is given as a SMILES string.

Common to all, as to assay type: functional
Experiment [1] has as its system Mus musculus. In words: Compound was tested at a dose of 20 mg/kg administered intraperitoneally for a pretreatment time of 20 min for analgesic activity using phenyl benzoquinone. As to conditions: route intraperitoneal. In a few lines:
(§1)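 Mouse phenylbenzoquinone (PBQ) writhing test. Test drug is given sc, ip or iv at the stated pretreatment time before PBQ injection. Mice are placed in individual observation boxes, and total writhes per group are counted over the following 15 min. Vehicle is emulphor/ethanol/saline (1:1:18), diluted from a 1:1 emulphor/ethanol stock, and vehicle-injected controls are run. Result is % inhibition of writhing versus vehicle controls.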

Experiment [2] relates to Mus musculus. Description: Compound was tested at a dose of 20 mg/kg administered intraperitoneally for a pretreatment time of 60 min. Particulars: route intraperitoneal. In short, it runs like this: as §1
For experiment [3], the system named is Mus musculus. Description: Compound was tested at a dose of 20 mg/kg administered intravenously for a pretreatment time of 10 min. Particulars: route intravenous. In short, it runs like this:
as §1

Experiment [4] relates to Mus musculus. In words: Compound was tested at a dose of 20 mg/kg administered subcutaneously for a pretreatment time of 15 min for analgesic activity using phenylbenzoquinone (PBQ). Particulars: route subcutaneous. In short, it runs like this:
as §1

Experiment [5] has as its system Mus musculus. Description: Compound was tested at a dose of 20 mg/kg administered subcutaneously for a pretreatment time of 60 min for analgesic activity using phenylbenzoquinone (PBQ). As to conditions: route subcutaneous. In a few lines: as §1
Experiment [6] has as its system Mus musculus. In words: Inhibition of the Mouse PBQ Writhing at a dose of 20 mg/kg ip afer 20 min. As to conditions: route intraperitoneal. In short, it runs like this:
as §1
On the technique in general: An intraperitoneal irritant provokes the stretching counted in writhing tests.

Experiment [7] relates to Mus musculus. In words: Inhibition of the Mouse PBQ Writhing at a dose of 20 mg/kg ip afer 60 min. As to conditions: 1 h, route intraperitoneal. In a few lines:
as §1

The test system of experiment [8] is Mus musculus. Description: Inhibition of the Mouse PBQ Writhing at a dose of 20 mg/kg iv afer 30 min. Particulars: 0.5 h. In a few lines:
as §1

The subject of experiment [9] is Mus musculus. Description: Inhibition of the Mouse PBQ Writhing at a dose of 20 mg/kg sc after 120 min. As to conditions: 2 h, route subcutaneous. In a few lines:
as §1

Experiment [10] deals with Mus musculus. Description: Inhibition of the Mouse PBQ Writhing at a dose of 20 mg/kg sc after 15 min. Particulars: 0.25 h, route subcutaneous. In a few lines: as §1
The test system of experiment [11] is Mus musculus. Description: Inhibition of the Mouse PBQ Writhing at a dose of 20 mg/kg sc after 60 min. As to conditions: 1 h, route subcutaneous. In short, it runs like this: as §1
Experiment [12] has as its system Mus musculus. Description: Inhibition of the Mouse PBQ Writhing at a dose of 20 mg/kg iv afer 10 min. In a few lines:
as §1

Experiment [13] deals with Mus musculus. Description: Compound was tested at a dose of 20 mg/kg administered subcutaneously for a pretreatment time of 120 min for analgesic activity using phenylbenzoquinone (PBQ). As to conditions: route subcutaneous. In a few lines:
as §1

For experiment [14], the system named is Mus musculus. In words: Compound was tested at a dose of 5 mg/kg administered subcutaneously for a pretreatment time of 60 min for analgesic activity using phenylbenzoquinone (PBQ). As to conditions: route subcutaneous. In a few lines:
as §1

The test system of experiment [15] is Mus musculus. Description: Compound was tested at a dose of 10 mg/kg administered subcutaneously for a pretreatment time of 60 min for analgesic activity using phenylbenzoquinone (PBQ). Particulars: route subcutaneous. In a few lines:
as §1

Experiment [16] deals with Mus musculus. In words: Inhibition of the Mouse PBQ Writhing at a dose of 10 mg/kg sc after 60 min. Particulars: 1 h, route subcutaneous. In short, it runs like this: as §1
The test system of experiment [17] is Mus musculus. In words: Inhibition of the Mouse PBQ Writhing at a dose of 5 mg/kg sc after 60 min. As to conditions: 1 h, route subcutaneous. In short, it runs like this: as §1

For the molecule `CCCCCC(C)Oc1ccc([C@H]2CCC[C@@H](O)C2)c2[nH]ccc12` (some centres undefined), the Analgesic activity was determined as 24.4 in the experiment with Mus musculus [1]; 29.2 with Mus musculus [2]; 24.8 in the experiment with Mus musculus [3]; 16.7 with Mus musculus [4]; 27.2 with Mus musculus [5]; 32.4 with Mus musculus [13]. Further, the inhibition in vivo at 20 mg/kg is 10% in the experiment with Mus musculus [6]; 0% in the experiment with Mus musculus [7]; 0% with Mus musculus [8]; 0% with Mus musculus [9]; 21.6% in the experiment on Mus musculus [10]; 0% with Mus musculus [11]. In the experiment with Mus musculus [12], this molecule had an inhibition in vivo at 20 mg/kg of 20.3%.

Take `CCCCCC(C)Oc1ccc([C@H]2CCC[C@@H](O)C2)c(O)c1` (some centres undefined): the Analgesic activity was 2.9 with Mus musculus [5], 23.8 in the experiment on Mus musculus [14] and 15.3 in the experiment on Mus musculus [15]. In the experiment on Mus musculus [16], this molecule showed an inhibition in vivo at 10 mg/kg of 54.5%. The molecule also showed an inhibition in vivo at 20 mg/kg in the experiment with Mus musculus [11] of 91.4%. In the experiment with Mus musculus [17], this molecule showed an inhibition in vivo at 5 mg/kg of 29.2%.

The inhibition in vivo is the drop in the measured response relative to a control, in per cent. Read a high inhibition in vivo as a response far below the control.
